Calls of active or inactive are those of the source. The rule behind the calls is not given here.
Experiments:
[1] = species: Homo sapiens; experiment: Inhibition of HDAC in human HeLa-S3 cells lysates assessed as remaining enzyme activity at 1.2 x 10^-5 M pre-incubated for 15 mins before HDAC-Glo I/II substrate addition and measured after 30 mins post substrate addition; format: cell-free
[2] = species: Homo sapiens; experiment: Inhibition of HDAC in human HeLa-S3 cells lysates assessed as remaining enzyme activity at 6 x 10^-6 M pre-incubated for 15 mins before HDAC-Glo I/II substrate addition and measured after 30 mins post substrate addition; format: cell-free
[3] = species: Homo sapiens; experiment: Inhibition of HDAC in human HeLa-S3 cells lysates assessed as remaining enzyme activity at 3 x 10^-6 M pre-incubated for 15 mins before HDAC-Glo I/II substrate addition and measured after 30 mins post substrate addition; format: cell-free
[4] = species: Homo sapiens; experiment: Inhibition of HDAC in human HeLa-S3 cells lysates assessed as remaining enzyme activity at 1.5 x 10^-6 M pre-incubated for 15 mins before HDAC-Glo I/II substrate addition and measured after 30 mins post substrate addition; format: cell-free
[5] = species: Homo sapiens; experiment: Inhibition of HDAC in human HeLa-S3 cells lysates assessed as remaining enzyme activity at 7.5 x 10^-7 M pre-incubated for 15 mins before HDAC-Glo I/II substrate addition and measured after 30 mins post substrate addition; format: cell-free
[6] = biological target: T1, Histone deacetylase 1 (Homo sapiens, UniProt Q13547); experiment: Inhibition of HDAC1 (unknown origin) assessed as remaining enzyme activity at 0.25 uM by ELISA-based assay
How it was run: (§1)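 Isoform screen by ELISA-based HDAC activity assay against HDAC1, HDAC2, HDAC3 and HDAC6. Each analog was tested at one final concentration: 0.025, 0.125, 0.25 or 1.25 µM. Read-out is percent deacetylase activity remaining, given as the mean with standard error of at least two independent trials.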

[7] = biological target: T2, Histone deacetylase 2 (Homo sapiens, UniProt Q92769); experiment: Inhibition of HDAC2 (unknown origin) assessed as remaining enzyme activity at 0.25 uM by ELISA-based assay; how it was run: as §1
[8] = biological target: T3, Histone deacetylase 3 (Homo sapiens, UniProt O15379); experiment: Inhibition of HDAC3 (unknown origin) assessed as remaining enzyme activity at 0.25 uM by ELISA-based assay; how it was run: as §1
[9] = biological target: T4, Protein deacetylase HDAC6 (Homo sapiens) (UniProt Q9UBN7); experiment: Inhibition of HDAC6 (unknown origin) assessed as remaining enzyme activity at 0.25 uM by ELISA-based assay
T4 sequence (whole entry): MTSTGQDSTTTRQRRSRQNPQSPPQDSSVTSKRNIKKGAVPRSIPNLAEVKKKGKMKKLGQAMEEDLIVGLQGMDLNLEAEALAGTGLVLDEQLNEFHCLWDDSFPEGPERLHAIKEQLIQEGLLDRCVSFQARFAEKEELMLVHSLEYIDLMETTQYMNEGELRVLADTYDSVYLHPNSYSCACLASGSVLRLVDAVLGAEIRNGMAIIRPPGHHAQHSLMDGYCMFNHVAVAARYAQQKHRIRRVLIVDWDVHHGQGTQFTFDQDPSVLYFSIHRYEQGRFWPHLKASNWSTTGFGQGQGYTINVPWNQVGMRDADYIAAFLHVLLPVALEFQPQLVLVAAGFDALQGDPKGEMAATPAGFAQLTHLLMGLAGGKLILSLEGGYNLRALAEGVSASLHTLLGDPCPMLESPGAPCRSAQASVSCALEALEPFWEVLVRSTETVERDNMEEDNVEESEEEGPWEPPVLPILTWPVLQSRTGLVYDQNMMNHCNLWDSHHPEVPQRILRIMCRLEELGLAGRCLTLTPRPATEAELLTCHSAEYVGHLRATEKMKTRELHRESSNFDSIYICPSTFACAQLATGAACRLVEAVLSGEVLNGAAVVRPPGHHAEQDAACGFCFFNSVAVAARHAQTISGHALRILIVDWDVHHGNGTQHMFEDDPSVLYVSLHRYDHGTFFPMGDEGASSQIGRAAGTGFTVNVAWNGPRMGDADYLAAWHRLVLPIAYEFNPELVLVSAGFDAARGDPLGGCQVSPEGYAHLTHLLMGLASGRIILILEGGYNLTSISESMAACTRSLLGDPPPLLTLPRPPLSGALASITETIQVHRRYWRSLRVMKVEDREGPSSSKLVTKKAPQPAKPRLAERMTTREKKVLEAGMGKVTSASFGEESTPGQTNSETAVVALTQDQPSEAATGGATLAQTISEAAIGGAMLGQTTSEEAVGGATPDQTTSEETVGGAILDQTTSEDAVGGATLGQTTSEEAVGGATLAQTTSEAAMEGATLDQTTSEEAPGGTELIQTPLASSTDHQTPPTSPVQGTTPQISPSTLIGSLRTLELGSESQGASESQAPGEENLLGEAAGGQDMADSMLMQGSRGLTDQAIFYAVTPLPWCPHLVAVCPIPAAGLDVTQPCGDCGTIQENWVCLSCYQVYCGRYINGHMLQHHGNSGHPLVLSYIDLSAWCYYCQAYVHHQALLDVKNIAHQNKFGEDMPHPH
How it was run: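 Single-concentration isoform screen using an ELISA-based HDAC activity assay, run in parallel against HDAC1, HDAC2, HDAC3 and HDAC6. Read-out is percent deacetylase activity remaining, given as the mean of at least two independent trials with standard error.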

[10] = biological target: T2, Histone deacetylase 2; experiment: Inhibition of HDAC2 (unknown origin) assessed as remaining enzyme activity at 5 x 10^-7 M by ELISA-based assay
[11] = biological target: T3, Histone deacetylase 3; experiment: Inhibition of HDAC3 (unknown origin) assessed as remaining enzyme activity at 5 x 10^-7 M by ELISA-based assay
[12] = biological target: T4, Protein deacetylase HDAC6 (Homo sapiens); experiment: Inhibition of HDAC6 in human U937 cells assessed as increase in acetylated-alpha-tubulin level incubated for 18 hrs by Western blot method; format: cell-based
How it was run: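 U937 cells were treated with inhibitor at 10–40 µM, with 1% DMSO as vehicle control. Cells were then lysed, run on SDS-PAGE, transferred to PVDF and western-blotted for acetyl-Lys40 α-tubulin, with acetyl-Lys9 histone H3 as the class I marker. GAPDH was probed as a loading control, and trials were repeated.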

[13] = biological target: T1, Histone deacetylase 1; experiment: Inhibition of HDAC1 in human U937 cells assessed as increase in acetylated-histone H3 level at 10 to 40 uM incubated for 18 hrs by Western blot method; format: cell-based
How it was run: (§2)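 U937 cells were treated with 10–40 µM compound, with a 1% DMSO vehicle control. Cells were then lysed and the lysates run on SDS-PAGE and transferred to PVDF. Blots were probed for histone H3 acetyl-Lys9, which reports class I HDAC (1, 2, 3) inhibition, with GAPDH as the loading control. Repeat trials were run.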

[14] = biological target: T2, Histone deacetylase 2; experiment: Inhibition of HDAC2 in human U937 cells assessed as increase in acetylated-histone H3 level at 10 to 40 uM incubated for 18 hrs by Western blot method; format: cell-based; how it was run: as §2
[15] = biological target: T3, Histone deacetylase 3; experiment: Inhibition of HDAC3 in human U937 cells assessed as increase in acetylated-histone H3 level at 10 to 40 uM incubated for 18 hrs by Western blot method; format: cell-based; how it was run: as §2

T2 sequence (Q92769 whole entry): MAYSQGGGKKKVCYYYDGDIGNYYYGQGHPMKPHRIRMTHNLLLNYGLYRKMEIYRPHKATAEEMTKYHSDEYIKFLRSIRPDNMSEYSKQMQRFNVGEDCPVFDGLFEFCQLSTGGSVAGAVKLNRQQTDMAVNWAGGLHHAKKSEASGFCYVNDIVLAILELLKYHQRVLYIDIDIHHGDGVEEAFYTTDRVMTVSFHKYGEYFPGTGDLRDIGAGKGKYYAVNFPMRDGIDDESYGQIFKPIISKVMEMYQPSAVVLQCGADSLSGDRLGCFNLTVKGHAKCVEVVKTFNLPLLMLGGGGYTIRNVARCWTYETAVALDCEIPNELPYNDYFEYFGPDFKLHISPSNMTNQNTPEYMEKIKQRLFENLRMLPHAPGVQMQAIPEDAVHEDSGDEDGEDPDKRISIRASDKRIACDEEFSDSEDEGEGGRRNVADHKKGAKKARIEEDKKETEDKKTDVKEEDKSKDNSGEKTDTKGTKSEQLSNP
T3 sequence (O15379 whole entry): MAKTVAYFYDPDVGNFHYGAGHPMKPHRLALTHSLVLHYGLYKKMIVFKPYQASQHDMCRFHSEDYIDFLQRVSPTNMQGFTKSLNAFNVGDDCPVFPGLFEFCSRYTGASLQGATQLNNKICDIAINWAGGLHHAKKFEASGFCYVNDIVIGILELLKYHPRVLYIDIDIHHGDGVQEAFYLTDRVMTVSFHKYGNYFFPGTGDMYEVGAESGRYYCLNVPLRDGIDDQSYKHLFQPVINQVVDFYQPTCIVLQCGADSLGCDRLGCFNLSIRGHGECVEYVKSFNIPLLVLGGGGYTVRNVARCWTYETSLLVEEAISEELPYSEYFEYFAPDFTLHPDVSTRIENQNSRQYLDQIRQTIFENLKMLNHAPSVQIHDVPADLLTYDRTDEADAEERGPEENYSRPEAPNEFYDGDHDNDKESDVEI
T1 sequence (Q13547 whole entry, canonical isoform): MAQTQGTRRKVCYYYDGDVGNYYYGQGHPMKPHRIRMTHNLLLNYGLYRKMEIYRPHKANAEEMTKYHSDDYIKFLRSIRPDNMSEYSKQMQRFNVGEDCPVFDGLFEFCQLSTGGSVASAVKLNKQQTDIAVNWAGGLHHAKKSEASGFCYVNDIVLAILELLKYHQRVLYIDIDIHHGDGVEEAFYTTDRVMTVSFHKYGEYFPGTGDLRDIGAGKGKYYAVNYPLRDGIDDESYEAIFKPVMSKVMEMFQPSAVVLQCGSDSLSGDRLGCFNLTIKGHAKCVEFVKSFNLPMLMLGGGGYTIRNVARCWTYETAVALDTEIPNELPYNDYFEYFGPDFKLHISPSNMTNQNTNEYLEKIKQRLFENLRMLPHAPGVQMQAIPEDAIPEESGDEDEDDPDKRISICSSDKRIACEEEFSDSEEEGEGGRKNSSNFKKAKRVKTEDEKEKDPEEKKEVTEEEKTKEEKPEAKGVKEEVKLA

Activity [6] | Activity [7] | Activity [8] | Activity [9] | Activity [10] | Activity [11] | inhibition [12] | inhibition [13] | inhibition [14] | inhibition [15] | SMILES | Activity [1] | Activity [2] | Activity [3] | Activity [4] | Activity [5]
81 to 84% | 83% | 74 to 92% | 35% | 73% | 83% | – | – | – | – | CCCCC(CCCC(=O)NO)CCC(=O)Nc1ccccc1 (stereo not given) | 23% | 42% | 66% | 88% | 101%
– | – | – | – | – | – | Dose-dependent effect | Active | Active | Active | O=C(CCCC(CCC(=O)Nc1ccccc1)Cc1ccccc1)NO (stereo not given) | – | – | – | – | –
